Key:
DinF-BH [1] = biological target: T1, DinF-BH (Halalkalibacterium halodurans, UniProt Q9KAX3); assay: Fluorescence polarization assay of R6G binding to purified DinF-BH; design: species or system Bacillus halodurans
T1 sequence (Q9KAX3 1-464): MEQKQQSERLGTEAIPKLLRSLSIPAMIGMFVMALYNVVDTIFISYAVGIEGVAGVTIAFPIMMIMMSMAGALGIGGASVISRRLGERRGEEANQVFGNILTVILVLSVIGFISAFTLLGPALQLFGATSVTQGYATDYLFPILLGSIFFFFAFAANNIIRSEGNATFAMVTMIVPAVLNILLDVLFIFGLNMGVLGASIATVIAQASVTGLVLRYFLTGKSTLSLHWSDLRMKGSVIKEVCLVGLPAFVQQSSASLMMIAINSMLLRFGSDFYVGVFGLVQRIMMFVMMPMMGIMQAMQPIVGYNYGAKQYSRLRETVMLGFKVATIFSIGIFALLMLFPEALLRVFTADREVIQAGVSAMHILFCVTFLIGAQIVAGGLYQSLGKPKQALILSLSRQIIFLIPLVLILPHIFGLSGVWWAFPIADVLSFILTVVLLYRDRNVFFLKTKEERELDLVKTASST

DinF-BH D40N mutant = biological target: T2, DinF-BH D40N mutant (Halalkalibacterium halodurans, UniProt Q9KAX3, D40N); assay: Fluorescence polarization assay of R6G binding to purified D40N mutant; design: species or system Bacillus halodurans
T2 sequence (Q9KAX3 1-464 D40N): T1 sequence (Q9KAX3 1-464)
Method in brief: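 Each protein concentration was read after a 10-min incubation. Kd comes from the binding isotherm, three titrations, SD. For pH dependence the binding solutions spanned pH 5.5–9.0, fitted to Kd = (1 + [H+]/Ki)Kmin.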

DinF-BH [2] = biological target: T1, DinF-BH; assay: Fluorescence measurement of H+-release upon drug binding; type: biochemical, Bacillus halodurans; details: 4 μM protein, 250 μM TPP, fluoresceine pH indicator, repeated three times
Method in brief: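 Purified transporter was dialysed against 10% (vol/vol) glycerol, 50 mM NaCl and 0.03% (wt/vol) DDM, then diluted to 4 μM in the same buffer with 2 μM fluoresceine as pH indicator. The sample was stirred, and fluorescence was read at excitation 494 nm and emission 521 nm. TPP was added to 250 μM. Three repeats.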

DinF-BH [3] = biological target: T1, DinF-BH; assay: Drug-H+ antiport assay in everted membrane vesicles containing DinF-BH; type: biochemical, Bacillus halodurans; details: 250 μM TPP, acridine orange fluorescence
NorM-NG = assay: Drug-H+ antiport assay in everted membrane vesicles containing NorM-NG; type: biochemical, Neisseria gonorrhoeae; details: 250 μM TPP, acridine orange fluorescence

CC/N=c1\cc2oc3cc(NCC)c(C)cc3c(-c3ccccc3C(=O)OCC)c-2cc1C [R6G, rhodamine 6G]
Kd (DinF-BH [1]): 3.1 ± 0.4 µM | Kd (DinF-BH D40N mutant): 107 ± 4.1 µM

C(=NC1CCCCC1)=NC1CCCCC1 [dicyclohexylcarbodiimide]
effect of treatment of DinF-BH on the binding of R6G (DinF-BH [1]; treatment of DinF-BH with the chemical): abolished the binding of R6G

c1ccc([P+](c2ccccc2)(c2ccccc2)c2ccccc2)cc1 [TPP, tetraphenylphosphonium]
stoichiometry of H+ released per DinF-BH upon drug binding (DinF-BH [2]): 1.00 ± 0.07 H^+ per DinF-BH | H+ efflux (fluorescence dequenching) on addition of substrate, DinF-BH vesicles (DinF-BH [3]): elicited efflux of H^+ | H+ efflux (fluorescence dequenching) on addition of substrate, NorM-NG vesicles (NorM-NG): no response

Reference: article PMC3825517 (Nature structural & molecular biology, 2013)
